Screening results deposited in PubChem BioAssay by several laboratories.
Cl transport mod: modulates chloride dependent transport by human KCC2; KCC2 cells, thallium flux FluoZin-2 fluorescence; B-score of Tl+ flux slope (higher = more flux/activation; lower = inhibition) at 10 µM; 2.2% of 190,000 active; AID 1456;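 active means thallium flux slope and its plate-corrected score both differing from the plate sample mean at a set confidence after two filtering rounds, in either direction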;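 further: slope of fluorescence scaled to starting intensity during 10 to 20 s after thallium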
Target sequence (Q9H2X9 whole entry, looked up): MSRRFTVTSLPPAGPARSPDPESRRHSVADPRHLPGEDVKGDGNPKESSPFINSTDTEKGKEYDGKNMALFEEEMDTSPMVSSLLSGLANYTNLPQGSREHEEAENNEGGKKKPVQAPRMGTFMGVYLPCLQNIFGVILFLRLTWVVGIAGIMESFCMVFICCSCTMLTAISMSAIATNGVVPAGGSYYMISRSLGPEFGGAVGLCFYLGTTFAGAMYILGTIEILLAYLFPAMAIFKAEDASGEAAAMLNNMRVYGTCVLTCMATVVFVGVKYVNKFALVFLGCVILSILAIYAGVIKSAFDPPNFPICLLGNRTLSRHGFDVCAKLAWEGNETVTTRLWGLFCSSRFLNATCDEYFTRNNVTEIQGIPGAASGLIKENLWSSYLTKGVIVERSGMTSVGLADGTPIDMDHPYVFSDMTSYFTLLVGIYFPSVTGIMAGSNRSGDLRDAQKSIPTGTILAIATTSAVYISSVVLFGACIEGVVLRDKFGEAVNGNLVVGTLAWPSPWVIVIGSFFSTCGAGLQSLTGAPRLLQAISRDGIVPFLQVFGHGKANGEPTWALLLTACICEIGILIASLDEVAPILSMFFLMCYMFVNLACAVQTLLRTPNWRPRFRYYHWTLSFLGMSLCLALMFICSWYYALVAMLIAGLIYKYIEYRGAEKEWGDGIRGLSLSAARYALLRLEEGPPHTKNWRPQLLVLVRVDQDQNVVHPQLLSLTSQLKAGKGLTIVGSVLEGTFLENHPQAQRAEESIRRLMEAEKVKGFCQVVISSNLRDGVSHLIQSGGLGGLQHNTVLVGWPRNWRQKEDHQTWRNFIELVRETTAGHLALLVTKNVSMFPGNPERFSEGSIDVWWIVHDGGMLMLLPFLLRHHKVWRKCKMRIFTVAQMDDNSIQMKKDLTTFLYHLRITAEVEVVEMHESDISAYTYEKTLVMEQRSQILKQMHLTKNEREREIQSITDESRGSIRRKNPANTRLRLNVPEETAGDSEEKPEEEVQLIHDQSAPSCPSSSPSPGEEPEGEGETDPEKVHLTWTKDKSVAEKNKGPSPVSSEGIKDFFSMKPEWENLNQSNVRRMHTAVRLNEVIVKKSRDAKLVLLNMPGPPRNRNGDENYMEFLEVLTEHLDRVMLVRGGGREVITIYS
ROMK mod: modulators of human ROMK potassium channel | P48048 | Tet-inducible ROMK, thallium flux fluorescence; actives lie on both sides | B-score at 10 µM | 2% of 130,000 active | AID 1918;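 active means signal ratio slope over the read window, or its plate-corrected B-score, at least 3 SD from the plate mean, either direction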;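 further: B-score of the F/F0 ratio slope over 7 to 12 s after thallium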
Dynein cargo inh: blocks dynein driven cargo transport along microtubules | 3617.4 mouse cells, GR-EGFP nuclear translocation imaging; test concentration mostly 20 µM; stimulated with dexamethasone, 1 µM; hits give low values | z-score, hits read low | 0.47% of 220,000 active;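 active means plate z-score of nuclear minus cytoplasmic receptor signal below a set negative limit, without overly bright fluorescence or cell loss, cut at about -3.5 in these data, passing the limit was not always enough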;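 further: z-score of nuclear minus cytoplasmic ring GR-EGFP intensity difference per well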
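Buffer or medium: tet-free, stripped-serum medium; Also added: dexamethasone, 1.0 µM final; Technique: high-content fluorescence imaging after fixation; Times: 48 h induction, 1 h compound, 30 min dex at 37 °C; Read-out: per-cell GR-EGFP intensity, nucleus versus surrounding cytoplasmic ring, well-averaged.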
Autophagy HCS: autophagy modulation, high-content screen | MEF GFP-LC3 puncta imaging; test concentration mostly 10 µM | calls only at 10 µM (by protocol) | 0.98% of 190,000 active | AID 463193;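 active means percentage of spot-positive cells more than 3 SD above its plate mean, without a fluorescence outlier flag or 80% toxicity; inconclusive means no clear call, values can overlap the other calls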;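 further: spot-positive cell cutoff set from DMSO-treated cells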
DTT redox prof: compounds producing H2O2 with reducing agent – biochemical, NIH compound library profiling, artefact control for MLSCN library redox annotation, primary screen | activation, % at 10 µM | 0.03% of 200,000 active | AID 878 | DTT-dependent redox cycling H2O2, phenol red/HRP absorbance; 100% = 100 µM peroxide control, 0% = buffer;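 active means activation of at least 50% relative to the plate's high and low controls in the primary single-dose screen; inactive means activation below 50%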;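 further: compound incubated with DTT at 0.8 mM final as the reducing agent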
KCC2 secondary: KCC2 (human) modulation, secondary assay; HEK293-KCC2, thallium flux, FluoZin2 fluorescence; hits give high values; normalised thallium flux (F/F0 slope) at 10 µM; shares compounds with Cl transport mod; AID 1713; 15% of 3,700 active;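 active means thallium flux slope above the same plate's solvent-only control mean plus 3 SD; inconclusive means the two replicate wells disagree; inactive means no significant difference from solvent-only control wells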
KCC2 bumet counter: thallium flux persisting under bumetanide in KCC2 cells, counter-screen secondary assay; shares compounds with Cl transport mod; HEK293-KCC2 + bumetanide/ouabain, thallium flux FluoZin2; hits give high values; normalized thallium flux at 10 µM; 49% of 3,700 active; AID 1714;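 active means thallium entry rate above the same plate's blocked-transporter control wells by more than 3 SD; inconclusive means the two repeat wells disagree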;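 further: raw slope of fluorescence over initial fluorescence between 10 and 20 s after thallium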
KCC2 secondary2: confirmation of human KCC2 transport modulators; shares compounds with Cl transport mod; HEK293-KCC2, thallium flux FluoZin2 fluorescence; actives lie on both sides; F/F0 rise rate, 10–20 s post-thallium; normalized thallium flux at 10 µM; 23% of 3,700 active;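 active means thallium flux slope more than 3 SD above or below the plate's solvent-only control mean, mostly below; inconclusive means the two repeat wells disagreed; inactive means no significant shift from solvent-only controls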;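 further: raw slope with 0.1% DMSO as baseline and bumetanide as block control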
HEK293 Tl flux: counter-screen for KCC2 modulators: effect in parental HEK293 cells. shares compounds with Cl transport mod. thallium flux FluoZin2, ouabain; baseline-ratio fluorescence slope, 10–20 s after thallium. thallium flux rate (normalised fluorescence) at 10 µM. 46% of 3,700 active. AID 1716;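 active means thallium flux rate significantly above the same plate's solvent-only control wells, beyond their mean plus 3 SD; inconclusive means the two replicate wells gave conflicting results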
KCC2 ouabain: KCC2 (human) modulation, ouabain retest | HEK293-KCC2, thallium flux FluoZin2 fluorescence; bidirectional: low = inhibitor, high = activator | raw Tl+ flux slope (below DMSO = inhibition, above = activation) at 10 µM | shares compounds with Cl transport mod | AID 1717 | 48% of 3,700 active;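 active means thallium flux slope beyond 3 SD from same-plate DMSO control mean in most replicates, usually higher, sometimes lower; inconclusive means repeat tests gave conflicting results; inactive means no significant difference from controls in most replicates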;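 further: slope of initial-normalized fluorescence between seconds 10 and 20 after thallium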
HEK counter2: counter-screen for KCC2 modulators: effect in parental HEK293 cells. shares compounds with Cl transport mod. thallium flux FluoZin-2 fluorescence slope. thallium flux slope at 10 µM. 33% of 3,700 active. AID 1718;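 active means thallium flux slope above the same plate's solvent-control mean plus 3 SD in both duplicate wells; inconclusive means duplicate wells that disagreed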;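 further: run without ouabain in cells lacking the KCC2 cotransporter; slope of fluorescence scaled to its starting value between 10 and 20 s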
Starred values were filed as active, the others as inactive; i = inactive; ? = inconclusive; / = not tested or not shown. This is a sample that favours compounds with a hit; in the whole collection about 4.1% have one here.

SMILES	Cl transport mod	ROMK mod	Dynein cargo inh	Autophagy HCS	DTT redox prof	KCC2 secondary	KCC2 bumet counter	KCC2 secondary2	HEK293 Tl flux	KCC2 ouabain	HEK counter2
Cc1nc(-c2nc(-c3c(C(=O)NNC(=O)c4ccc(Cl)cc4)noc3C)cs2)cs1	103*	1.3	-0.81	/	/	0.043*	0.15*	0.042	?	0.092*	0.021*
O=C(NC(=S)Nc1ccc(CN2CCOCC2)cc1)c1cc2ccccc2o1	12*	-0.22	-0.029	i	7	0.0065	0.016*	0.032	0.02*	0.029*	0.015*
c1ccc(CSC2=NNC(c3ccccn3)S2)cc1 (stereo unspecified)	28*	0.38	0.53	/	/	?	0.026*	?	0.015*	0.025*	0.018*
O=C(Nc1ccc(N2CCOCC2)c(Cl)c1)c1cccnc1	-0.61	-0.68	0.014	i	4	/	/	/	/	/	/
O=C(/C=C/c1cccc(F)c1)N1CCN(c2ncccn2)CC1	-0.041	-0.036	-0.46	i	0	/	/	/	/	/	/
O=C(Oc1ccc2c3c(c(=O)oc2c1)CCC3)c1ccccc1[N+](=O)[O-]	0.29	/	1.6	i	0	/	/	/	/	/	/
CC1(C)CC[C@]2(C(=O)O)CC[C@]3(C)C(=CC[C@@H]4[C@@]5(C)CC[C@H](O)C(C)(C)[C@@H]5CC[C@]43C)[C@@H]2C1	1.1	/	0.46	/	/	/	/	/	/	/	/
Cc1cc(/C(N)=N/OC(=O)c2ccc(Cl)cc2)no1	1.7	/	-0.074	/	/	/	/	/	/	/	/
CCC(Cc1ccccc1)n1c(=S)[nH]c2ccccc2c1=O (stereo unspecified)	50*	-0.24	0.052	i	-1	0.019*	0.15*	0.035	0.059*	0.088*	0.017*
C/C(N)=C(/C#N)C(=O)CSc1nc2ccccc2c(=O)n1Cc1ccc(F)cc1	95*	/	-0.038	/	/	?	0.071*	0.053*	0.064*	0.061*	0.056*
Cc1ccccc1OCC1CNC(=O)O1 (stereo unspecified)	/	/	1.1	i	-1	/	/	/	/	/	/
O=c1c2ccccc2[nH]c(=S)n1Cc1cccnc1	1.7	-0.83	-0.098	i	0	/	/	/	/	/	/
CC(/C=C/c1ccco1)=N\NC(=O)c1cccc(Cl)c1	14*	/	0.024	i	0	0.005	0.039*	?	0.023*	0.037*	0.026*
O=C(C1=C[C@@H]2[C@H]3C(=O)N(c4cccc(Cl)c4)C(=O)[C@H]3[C@@H](C(=O)c3ccc(Cl)cc3)N2C=C1)c1ccccc1	0.016	/	-0.56	i	0	/	/	/	/	/	/
COc1ccc(C(=O)NC(C(=O)NCC(=O)Nc2c(C)cccc2C)C(C)C)cc1 (stereo unspecified)	0.4	0.35	0.49	i	0	/	/	/	/	/	/
O=C1/C(=C\Nc2ccc(Cl)cc2)CCN1c1ncccn1	/	/	0.25	i	1	/	/	/	/	/	/
Cc1cc2c(cc1C)-c1nnc(-c3ccc4ccccc4n3)n1C(C)(C)C2	-5*	/	0.093	i	2	0.0065	0.0052	0.03	0.008	0.019	0.011
Cc1ccc2c(c1)c1c3n2CCCN(Cc2ccccc2)C3CCC1 (stereo unspecified)	/	0.51	0.27	i	0	/	/	/	/	/	/
CCc1cc2c(cc3c(=O)n(CC(=O)N4CCN(c5ccccn5)CC4)nc(CC)n32)s1	/	-0.27	0.9	i	0	0.0077	0.0045	0.03	0.0073	0.016	0.0097
O=C(CSc1ncccn1)N/N=C/c1cccs1	4.5*	-0.28	-0.57	i	-8	0.0077	0.0062	0.029	0.007	0.02	0.0092
Cc1ccc(-c2csc(Cc3nc(-c4cc5ccccc5oc4=O)cs3)n2)cc1	/	0.37	0.5	i	-8	0.017	0.0051	0.029	0.007	0.016	0.0097
O=C1C2(CCCC13COC(c1ccc(O)cc1)OC3)COC(c1ccc(O)cc1)OC2 (stereo unspecified)	0.72	/	-0.48	/	/	/	/	/	/	/	/
COc1ccc(NC(=O)c2ccc(COc3ccccc3OC)o2)cc1OC	-1.7	/	-0.066	i	1	/	/	/	/	/	/
COCCN(C(=O)c1cc(OC)c(OC)c(OC)c1)c1c(N)n(Cc2ccccc2)c(=O)[nH]c1=O	-0.82	0.032	-0.39	i	0	/	/	/	/	/	/
COc1cc(OC)c(C2=NOC(C(=O)N3CCc4ccccc4C3)C2)cc1Cl (stereo unspecified)	-3.2*	/	1.1	i	0	0.0057	0.0039	0.024*	0.0074	?	0.0092
SMILES	Cl transport mod	ROMK mod	Dynein cargo inh	Autophagy HCS	DTT redox prof	KCC2 secondary	KCC2 bumet counter	KCC2 secondary2	HEK293 Tl flux	KCC2 ouabain	HEK counter2
O=[N+]([O-])c1cc(Cl)c(O)c2ncccc12	4.5*	-1.8	0.13	i	-2	0.013*	0.016*	0.032	0.011*	?	?
CN(C(=O)CSc1nc2cc(Cl)ccc2c(=O)n1Cc1ccco1)C1CCS(=O)(=O)C1 (stereo unspecified)	12*	-0.31	-0.77	i	-1	0.011	0.014*	0.032	0.016*	?	0.012
O=C(CCN1CCN(Cc2ccccc2)CC1)Nc1cccc(Cl)c1	-3.8*	/	-0.67	i	3	0.0057	0.0052	0.024*	0.0078	0.014*	0.0099
C/C(=N\Nc1ccc(Cl)cc1)c1c(O)cc(C)oc1=O	-0.0081	0.55	-0.7	i	0	/	/	/	/	/	/
NC1=NC(=O)C(CC(=O)Nc2ccc3c(c2)OCO3)S1 (stereo unspecified)	0.27	0.47	0.96	i	0	/	/	/	/	/	/
COc1ccc(-n2cc(C#N)c(=O)n(Cc3ccc(F)cc3)c2=O)cc1	-0.054	0.087	-0.7	i	0	/	/	/	/	/	/
O=C(CN(CCc1ccccc1)C(=O)Cn1nnc(-c2cccs2)n1)NCc1ccco1	-4.1*	/	3.9	i	3	0.0053	0.005	0.024*	0.0069	?	0.0098
Cc1nc(Nc2ccc3c(c2)OCCO3)c2c(C)c(C)sc2n1	7.1*	-0.96	-0.89	i	0	0.0056	0.021*	0.039*	0.019*	0.031*	0.021*
O=S(=O)(c1ccc(-c2ccon2)s1)N1CCN(c2ccncc2)CC1	0.79	/	0.0035	/	/	/	/	/	/	/	/
